Reference: ChEMBL document CHEMBL3627671, “Novel derivatives of nitro-substituted salicylic acids: Synthesis, antimicrobial activity and cytotoxicity” (Bioorg Med Chem, 2015)
≈ marks a conversion by molar mass, not a printed value.

Assays:
[1] = test system: Mycobacterium tuberculosis; assay: Antimycobacterial activity against Mycobacterium tuberculosis H37Rv 331/88 after 14 days; assay type: functional; details: H37Rv 331/88, 336 h
[2] = test system: Mycobacterium tuberculosis; assay: Antimycobacterial activity against Mycobacterium tuberculosis H37Rv 331/88 after 21 days; assay type: functional; details: H37Rv 331/88, 504 h
[3] = test system: Mycobacterium avium; assay: Antimycobacterial activity against Mycobacterium avium 330/80 after 14 days; assay type: functional; details: 330/80, 336 h
[4] = test system: Mycobacterium avium; assay: Antimycobacterial activity against Mycobacterium avium 330/80 after 21 days; assay type: functional; details: 330/80, 504 h
[5] = test system: Mycobacterium kansasii; assay: Antimycobacterial activity against Mycobacterium kansasii 235/80 after 7 days; assay type: functional; details: 235/80, 168 h
How it was run: (§1)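 Šula's semisynthetic medium micromethod at 37 °C, read after 7, 14 and 21 days. The 1.0 McFarland suspension was diluted 10^-4. MIC determined. 6509/96 is a clinical isolate.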

[6] = test system: Mycobacterium kansasii; assay: Antimycobacterial activity against Mycobacterium kansasii 235/80 after 14 days; assay type: functional; details: 235/80, 336 h; how it was run: as §1
[7] = test system: Mycobacterium kansasii; assay: Antimycobacterial activity against Mycobacterium kansasii 235/80 after 21 days; assay type: functional; details: 235/80, 504 h; how it was run: as §1
[8] = test system: Mycobacterium kansasii; assay: Antimycobacterial activity against Mycobacterium kansasii 6509/96 after 7 days; assay type: functional; details: 6509/96, 168 h; how it was run: as §1
[9] = test system: Mycobacterium kansasii; assay: Antimycobacterial activity against Mycobacterium kansasii 6509/96 after 14 days; assay type: functional; details: 6509/96, 336 h; how it was run: as §1
[10] = test system: Mycobacterium kansasii; assay: Antimycobacterial activity against Mycobacterium kansasii 6509/96 after 21 days; assay type: functional; details: 6509/96, 504 h; how it was run: as §1
[11] = test system: Staphylococcus aureus; assay: Antibacterial activity against Staphylococcus aureus CCM 4516/08 after 24 hrs by microdilution broth method; assay type: functional; details: CCM 4516/08, 24 h
[12] = test system: Staphylococcus aureus; assay: Antibacterial activity against Staphylococcus aureus CCM 4516/08 after 48 hrs by microdilution broth method; assay type: functional; details: CCM 4516/08, 48 h
[13] = test system: Staphylococcus aureus; assay: Antibacterial activity against methicillin-resistant Staphylococcus aureus H 5996/08 after 24 hrs by microdilution broth method; assay type: functional; details: H 5996/08, 24 h
[14] = test system: Staphylococcus aureus; assay: Antibacterial activity against methicillin-resistant Staphylococcus aureus H 5996/08 after 48 hrs by microdilution broth method; assay type: functional; details: H 5996/08, 48 h
[15] = test system: Staphylococcus epidermidis; assay: Antibacterial activity against Staphylococcus epidermidis H 6966/08 after 24 hrs by microdilution broth method; assay type: functional; details: H 6966/08, 24 h
How it was run: (§2)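 Mueller-Hinton broth microdilution (modified M07-A07), pH 7.4 (±0.2). Compounds dissolved in DMSO, tested at final 500 to 0.49 µmol/L. Inoculum in sterile water matched to 0.5 McFarland. Incubated in the dark, humid atmosphere, 35 °C, read at 24 and 48 h visually and at 540 nm. MIC taken as ≥95% growth reduction (IC95) versus control.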

[16] = test system: Staphylococcus epidermidis; assay: Antibacterial activity against Staphylococcus epidermidis H 6966/08 after 48 hrs by microdilution broth method; assay type: functional; details: H 6966/08, 48 h; how it was run: as §2
[17] = test system: Enterococcus sp.; assay: Antibacterial activity against Enterococcus sp. J 14365/08 after 24 hrs by microdilution broth method; assay type: functional; details: J 14365/08, 24 h; how it was run: as §2
[18] = test system: Enterococcus sp.; assay: Antibacterial activity against Enterococcus sp. J 14365/08 after 48 hrs by microdilution broth method; assay type: functional; details: J 14365/08, 48 h; how it was run: as §2
[19] = test system: Escherichia coli; assay: Antibacterial activity against Escherichia coli CCM4517 after 24 hrs by microdilution broth method; assay type: functional; details: CCM4517, 24 h; how it was run: as §2
[20] = test system: Escherichia coli; assay: Antibacterial activity against Escherichia coli CCM4517 after 48 hrs by microdilution broth method; assay type: functional; details: CCM4517, 48 h; how it was run: as §2
[21] = test system: Klebsiella pneumoniae; assay: Antibacterial activity against Klebsiella pneumoniae D 11750/08 after 24 hrs by microdilution broth method; assay type: functional; details: D 11750/08, 24 h; how it was run: as §2
[22] = test system: Klebsiella pneumoniae; assay: Antibacterial activity against Klebsiella pneumoniae D 11750/08 after 48 hrs by microdilution broth method; assay type: functional; details: D 11750/08, 48 h; how it was run: as §2
[23] = test system: Klebsiella pneumoniae; assay: Antibacterial activity against ESBL-positive Klebsiella pneumoniae J 14368/08 after 24 hrs by microdilution broth method; assay type: functional; details: J 14368/08, 24 h; how it was run: as §2
[24] = test system: Klebsiella pneumoniae; assay: Antibacterial activity against ESBL-positive Klebsiella pneumoniae J 14368/08 after 48 hrs by microdilution broth method; assay type: functional; details: J 14368/08, 48 h; how it was run: as §2
[25] = test system: Pseudomonas aeruginosa; assay: Antibacterial activity against Pseudomonas aeruginosa CCM 1961 after 24 hrs by microdilution broth method; assay type: functional; details: CCM 1961, 24 h; how it was run: as §2
[26] = test system: Pseudomonas aeruginosa; assay: Antibacterial activity against Pseudomonas aeruginosa CCM 1961 after 48 hrs by microdilution broth method; assay type: functional; details: CCM 1961, 48 h; how it was run: as §2
[27] = test system: Candida albicans; assay: Antifungal activity against Candida albicans ATCC 44859 after 24 hrs by microdilution broth method; assay type: functional; details: ATCC 44859, 24 h
How it was run: (§3)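 CLSI M27-A3 broth microdilution in RPMI 1640 with glutamine, buffered to pH 7.0 with MOPS; DMSO diluent. Yeast inoculum 5 × 10^3 ± 0.2 CFU/mL. Moulds grown on Sabouraud agar 3–10 days before spore harvest, final inoculum 0.5-5 × 10^4 CFU/mL, checked in a Bürker chamber. Incubated dark, humid, 35 °C, read at 24 and 48 h visually and at 540 nm. MIC taken as ≥80% (yeasts) or ≥50% (filamentous) growth reduction versus control.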

[28] = test system: Candida albicans; assay: Antifungal activity against Candida albicans ATCC 44859 after 48 hrs by microdilution broth method; assay type: functional; details: ATCC 44859, 48 h; how it was run: as §3
[29] = test system: Candida tropicalis; assay: Antifungal activity against Candida tropicalis 156 after 24 hrs by microdilution broth method; assay type: functional; details: Candida tropicalis, 156, 24 h; how it was run: as §3
[30] = test system: Candida tropicalis; assay: Antifungal activity against Candida tropicalis 156 after 48 hrs by microdilution broth method; assay type: functional; details: Candida tropicalis, 156, 48 h; how it was run: as §3
[31] = test system: Pichia kudriavzevii; assay: Antifungal activity against Candida krusei E28 after 24 hrs by microdilution broth method; assay type: functional; details: E28, 24 h; how it was run: as §3
[32] = test system: Pichia kudriavzevii; assay: Antifungal activity against Candida krusei E28 after 48 hrs by microdilution broth method; assay type: functional; details: E28, 48 h; how it was run: as §3
[33] = test system: Nakaseomyces glabratus; assay: Antifungal activity against Candida glabrata 20/I after 24 hrs by microdilution broth method; assay type: functional; how it was run: as §3
[34] = test system: Nakaseomyces glabratus; assay: Antifungal activity against Candida glabrata 20/I after 48 hrs by microdilution broth method; assay type: functional; how it was run: as §3
[35] = test system: Trichosporon asahii; assay: Antifungal activity against Trichosporon asahii 1188 after 24 hrs by microdilution broth method; assay type: functional; details: Trichosporon asahii, 1188, 24 h; how it was run: as §3
[36] = test system: Trichosporon asahii; assay: Antifungal activity against Trichosporon asahii 1188 after 48 hrs by microdilution broth method; assay type: functional; details: Trichosporon asahii, 1188, 48 h; how it was run: as §3
[37] = test system: Aspergillus fumigatus; assay: Antifungal activity against Aspergillus fumigatus 231 after 24 hrs by microdilution broth method; assay type: functional; details: Aspergillus fumigatus, 231, 24 h; how it was run: as §3
[38] = test system: Aspergillus fumigatus; assay: Antifungal activity against Aspergillus fumigatus 231 after 48 hrs by microdilution broth method; assay type: functional; details: Aspergillus fumigatus, 231, 48 h; how it was run: as §3
[39] = test system: Lichtheimia corymbifera; assay: Antifungal activity against Absidia corymbifera 272 after 24 hrs by microdilution broth method; assay type: functional; details: Lichtheimia corymbifera, 272, 24 h; how it was run: as §3
[40] = test system: Lichtheimia corymbifera; assay: Antifungal activity against Absidia corymbifera 272 after 48 hrs by microdilution broth method; assay type: functional; details: Lichtheimia corymbifera, 272, 48 h; how it was run: as §3
[41] = test system: Trichophyton mentagrophytes; assay: Antifungal activity against Trichophyton mentagrophytes 445 after 24 hrs by microdilution broth method; assay type: functional; details: Trichophyton mentagrophytes, 445, 24 h
[42] = test system: Trichophyton mentagrophytes; assay: Antifungal activity against Trichophyton mentagrophytes 445 after 48 hrs by microdilution broth method; assay type: functional; details: Trichophyton mentagrophytes, 445, 48 h
[43] = test system: HepG2; assay: Cytotoxicity against human HepG2 cells after 24 hrs […]; assay type: cell-based; details: HepG2, 24 h
[44] = Selectivity index, ratio of CI50 for human HepG2 cells to MIC100 for Mycobacterium tuberculosis H37Rv 331/88

With `O=C(Nc1ccc(C(F)(F)F)cc1)c1ccc([N+](=O)[O-])cc1O` the MIC [1] was 2 µM (≈ 0.652 µg/mL), the MIC [2] was 4 µM (≈ 1.3 µg/mL) and the MIC [3] was 32 µM (≈ 10.4 µg/mL). For the same compound, the MIC [4] was 32 µM (≈ 10.4 µg/mL), the MIC [5] was 2 µM (≈ 0.652 µg/mL) and the MIC [6] was 4 µM (≈ 1.3 µg/mL). For the same compound, the MIC [7] was 8 µM (≈ 2.61 µg/mL), the MIC [8] was 4 µM (≈ 1.3 µg/mL) and the MIC [9] was 8 µM (≈ 2.61 µg/mL). For the same compound, the MIC [10] was 8 µM (≈ 2.61 µg/mL), the MIC [11] was 7.81 µM (≈ 2.55 µg/mL) and the MIC [12] was 7.81 µM (≈ 2.55 µg/mL). The MIC [13] was 1.95 µM (≈ 0.636 µg/mL), the MIC [14] was 1.95 µM (≈ 0.636 µg/mL) and the MIC [15] was 1.95 µM (≈ 0.636 µg/mL). It also gave an MIC [16] of 7.81 µM (≈ 2.55 µg/mL), an MIC [17] of 250 µM (≈ 81.6 µg/mL) and an MIC [18] of 250 µM (≈ 81.6 µg/mL). The MIC [19] was 500 µM (≈ 163 µg/mL), the MIC [20] was 500 µM (≈ 163 µg/mL) and the MIC [21] was 500 µM (≈ 163 µg/mL). It also gave an MIC [22] of 500 µM (≈ 163 µg/mL), an MIC [23] of 500 µM (≈ 163 µg/mL) and an MIC [24] of 500 µM (≈ 163 µg/mL). For the same compound, the MIC [25] was > 500 µM, the MIC [26] was > 500 µM and the MIC [27] was 250 µM (≈ 81.6 µg/mL). For the same compound, the MIC [28] was 250 µM (≈ 81.6 µg/mL), the MIC [29] was 250 µM (≈ 81.6 µg/mL) and the MIC [30] was 250 µM (≈ 81.6 µg/mL). It also gave an MIC [31] of 62.5 µM (≈ 20.4 µg/mL), an MIC [32] of 125 µM (≈ 40.8 µg/mL) and an MIC [33] of 125 µM (≈ 40.8 µg/mL). For the same compound, the MIC [34] was 250 µM (≈ 81.6 µg/mL), the MIC [35] was 31.2 µM (≈ 10.2 µg/mL) and the MIC [36] was 31.2 µM (≈ 10.2 µg/mL). It also gave an MIC [37] of 31.2 µM (≈ 10.2 µg/mL), an MIC [38] of 31.2 µM (≈ 10.2 µg/mL) and an MIC [39] of 31.2 µM (≈ 10.2 µg/mL). The MIC [40] was 62.5 µM (≈ 20.4 µg/mL), the MIC [41] was 62.5 µM (≈ 20.4 µg/mL) and the MIC [42] was 125 µM (≈ 40.8 µg/mL). The IC50 [43] was 1.2 µM and the “Selectivity Index” value [44] was 0.3.
